Measurements reported in ChEMBL document CHEMBL4610116, “Salicylanilide Analog Minimizes Relapse of Clostridioides difficile Infection in Mice” (J Med Chem, 2020).
Values after ≈ are worked out from the molar mass of the structure shown. Active and inactive are the calls of the source. The calls are words filed in the database; no cut-off is given here.

Experiments:
[1] = Volume of distribution at steady state in non-antibioticc-treated C57Bl/6J mouse at 0.3 mg/kg, iv and measured after 5 mins to 24 hrs by LC/MS-SRM analysis; assay type: ADME, organism-based; details: in vivo
Summary of the method: (§1)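 Non-antibiotic-treated C57Bl/6J mice given a single i.v. dose of 0.3 mg/kg; n = 3 per time point. Bled at 5, 10, 30 min and 1, 2, 4, 8, 24 h. Plasma mixed with 2 volumes acetonitrile containing internal standard, centrifuged, supernatant quantified by LC/MS-SRM.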

[2] = Cytotoxicity in HEK293T/17 cells assessed as reduction in cell viability incubated for 16 hrs by MTS assay; assay type: cell-based; details: human
Summary of the method: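 HEK 293T/17 cells seeded at 2 × 10⁴ per well in DMEM and allowed to adhere 24 h at 37°C, 5% CO₂. Exposed to 0.020–40 µM compound in DMEM for 16 h, then MTS read-out after 1 h at 37°C. Normalized to untreated cells and to 0.2 mM digitonin; duplicates.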

Clostridioides difficile [3] = assay: (§2) Suppression of relapse of Clostridioides difficile 630 infection in cefoperazone-treated C57BL/6J mouse model of recurrent Clostridioides difficile 630 infection assessed as reduction in microbial load (total vegetative cells plus spores) at 5 mg/kg, po for 5 days from day 4 to 9 after infection with spores; assay type: functional, organism-based
Summary of the method: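 Five-week-old C57BL/6J mice of both sexes given cefoperazone 0.5 mg/ml in drinking water for 5 days, then a 2-day washout. Oral challenge with C. difficile 630 spores on day 0. Oral gavage in 2-(hydroxypropyl)-cyclodextrin vehicle on days 4–9; n = 6 per group. Body weight recorded daily. Feces or cecal contents suspended 1:10 in PBS, serially diluted and plated on TCCFA, incubated anaerobically at 37°C for 24 h; results as CFU/g.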

[4] = AUC in cefoperazone-treated C57Bl/6J mouse at 1 mg/kg, po dosed each day for 5 days by LC/MS-SRM analysis; assay type: ADME, organism-based; details: in vivo
Summary of the method: (§3)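 C57Bl/6J mice pre-treated with cefoperazone 0.5 mg/mL in drinking water for 10 days, then a 2-day washout. Oral dose of 1 mg/kg given daily for 5 days. Bled at 5, 10, 30 min and 1, 2, 4, 10, 24 h after dosing on the first and final days; n = 3 per time point. Plasma mixed with 2 volumes acetonitrile containing internal standard, centrifuged, supernatant analysed by LC/MS-SRM.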

[5] = Clearance in non-antibioticc-treated C57Bl/6J mouse at 0.3 mg/kg, iv and measured after 5 mins to 24 hrs by LC/MS-SRM analysis; assay type: ADME, organism-based; details: in vivo; summary of the method: as §1
[6] = (§4) Effect on gut microbiota in cefoperazone-treated C57BL/6J mouse model of recurrent Clostridioides difficile 630 infection assessed as increase in abundance of phylum Firmicutes at 5 mg/kg, po for 5 days from day 4 to 9 after infection with spores measured on day day 14 by 16S rRNA Illumina sequencing analysis; assay type: ADME, organism-based; details: in vivo, 120 h
Summary of the method: (§5)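 Recurrent CDI model in cefoperazone-treated C57BL/6J mice challenged with strain 630 and gavaged on days 4–9 (n = 6 per group). Cecal tissue snips collected at necropsy underwent 16S rRNA gene community sequencing on Illumina MiSeq.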

[7] = Tmax in cefoperazone-treated C57Bl/6J mouse at 1 mg/kg, po dosed each day for 5 days by LC/MS-SRM analysis; assay type: ADME, organism-based; details: in vivo; summary of the method: as §3
[8] = Ratio of Cmin in cecum of cefoperazone-treated C57Bl/6J mouse at 1 mg/kg, po dosed each day for 5 days and measured over 24 hrs post last dose by LC/MS-SRM analysis to MIC for antimicrobial activity against Clostridioides difficile CD10463 incubated for 20 to 24 hrs by broth microdilution method; assay type: ADME, organism-based; details: in vivo
[9] = Tmax in non-antibioticc-treated C57Bl/6J mouse at 0.3 mg/kg, iv and measured after 5 mins to 24 hrs by LC/MS-SRM analysis; assay type: ADME, organism-based; details: in vivo; summary of the method: as §1
[10] = Cmax in non-antibioticc-treated C57Bl/6J mouse at 0.3 mg/kg, iv and measured after 5 mins to 24 hrs by LC/MS-SRM analysis; assay type: ADME, organism-based; parameters: dose 0.3 mg/kg, route intravenous; details: in vivo; summary of the method: as §1
Clostridioides difficile [11] = assay: as §2, with “group-Proteobacteria level” for “microbial load (total vegetative cells plus spores)”, “spores measured on day day 14” for “spores”; assay type: functional, organism-based; summary of the method: as §5
[12] = Oral bioavailability in cefoperazone-treated C57Bl/6J mouse at 1 mg/kg dosed each day for 5 days by LC/MS-SRM analysis; assay type: ADME, organism-based; details: in vivo
[13] = Half life in non-antibioticc-treated C57Bl/6J mouse at 0.3 mg/kg, iv and measured after 5 mins to 24 hrs by LC/MS-SRM analysis; assay type: ADME, organism-based; details: in vivo; summary of the method: as §1
[14] = Toxicity in sheep RBC assessed as induction of hemolysis at 0.625 to 80 uM incubated for 1 hr at 37 degC relative to control; assay type: cell-based, Ovis aries, Erythrocyte; details: sheep red blood cells (erythrocytes), read-out: Activity
Summary of the method: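 Sheep erythrocytes washed three times in PBS pH 7.4. A 3% suspension mixed 1:1 with compound in PBS, final 0.625–80 µM, for 1 h at 37°C. Centrifuged at 500 × g and supernatant absorbance read at 540 nm. 1% Triton X-100 served as positive control and 1.6% DMSO in PBS as negative control.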

Clostridioides difficile [15] = assay: Antimicrobial activity against Clostridioides difficile CD10463 incubated for 20 to 24 hrs by broth microdilution method; assay type: functional
Summary of the method: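 Broth microdilution in pre-reduced BHIS using two-fold serial dilutions and ~5 × 10⁵ cfu/mL inoculum. Incubated 20–24 h at 37°C, anaerobic (8% H₂, 8% CO₂, 84% N₂). MIC read by the Lambert-Pearson method; duplicates.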

[16] = Half life in cefoperazone-treated C57Bl/6J mouse at 1 mg/kg, po dosed each day for 5 days by LC/MS-SRM analysis; assay type: ADME, organism-based; details: in vivo; summary of the method: as §3
Clostridioides difficile [17] = assay: as §2, with “toxin activity in cecal content” for “microbial load (total vegetative cells plus spores)”, “spores measured on day day 14” for “spores”; assay type: functional, organism-based
Summary of the method: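 Mice challenged with strain 630 spores after cefoperazone; drug given 5 mg/kg by gavage, days 4–9, vehicle hydroxypropyl-cyclodextrin. Cecal content at day 14 diluted 1:10 in PBS, filtered, then serially diluted to 10⁻⁶. Dilutions preincubated 40 min at room temperature with PBS or antitoxin, then added to Vero cells overnight at 37°C. Titer is the reciprocal of the highest dilution rounding 80% of cells.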

[18] = MRT in cefoperazone-treated C57Bl/6J mouse at 1 mg/kg, po dosed each day for 5 days by LC/MS-SRM analysis; assay type: ADME, organism-based; details: in vivo; summary of the method: as §3
[19] = Cmax in cefoperazone-treated C57Bl/6J mouse at 1 mg/kg, po dosed each day for 5 days by LC/MS-SRM analysis; assay type: ADME, organism-based; parameters: dose 1 mg/kg, route oral; details: in vivo; summary of the method: as §3
[20] = as §4, with “Lachnospiraceae” for “phylum Firmicutes”; assay type: ADME, organism-based; details: in vivo, 120 h; summary of the method: as §5
[21] = Cmax in cecum of cefoperazone-treated C57Bl/6J mouse at 1 mg/kg, po dosed each day for 5 days and measured at 4 hrs post last dose by LC/MS-SRM analysis; assay type: ADME, organism-based, Caecum; parameters: dose 1 mg/kg, route oral
Summary of the method: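 Cefoperazone-pretreated mice (0.5 mg/mL in drinking water, 10 days; 2-day washout) dosed orally at 1 mg/kg daily for 5 days. On the final day, mice euthanized at 30 min, 4 h and 24 h post-dose and cecal contents collected. Samples homogenized in 4 volumes acetonitrile containing internal standard, centrifuged, supernatant analysed by LC/MS-SRM.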

Structure (SMILES): O=C(Nc1cc(C(F)(F)F)c(Oc2ccc(Cl)cc2)c(C(F)(F)F)c1)c1cc(Cl)cc(Cl)c1O
- Vdss [1]: 7.9 mL
- Activity [2]: > 2.5 µM
- Activity (Clostridioides difficile [3]): Active
- AUC at 120 h [4]: 23.2 µM·h
- clearance [5]: 1 mL/min/kg
- Activity [6]: Non-Toxic
- Tmax [7]: 2 h
- Ratio [8]: 100
- Tmax [9]: 0.17 h
- Cmax [10]: 1630 nM
- Activity (Clostridioides difficile [11]): Active
- bioavailability [12]: 76%
- half-life [13]: 5 h
- hemolysis at 1 h, up to 80 µM [14]: < 2%
- MIC (Clostridioides difficile [15]): 0.03 µM (≈ 0.0163 µg/mL)
- half-life [16]: 10.7 h
- Activity (Clostridioides difficile [17]): Active
- MRT [18]: 9.7 h
- Cmax [19]: 1780 nM
- Activity [20]: Non-Toxic
- Cmax [21]: 50000 nM
